Autophagy mod: modulators of autophagy; AID 463193; hit rate 0.98% among 190,000; MEF GFP-LC3 puncta imaging; test concentration mostly 10 µM; calls only at 10 µM (by protocol);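 active = percentage of spot-positive cells more than 3 SD above its plate mean, without a fluorescence outlier flag or 80% toxicity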;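 note: spot-positive cell cutoff set from DMSO-treated cells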
INS promoter inh: TRM-6 insulin promoter activity inhibition | TRM-6 cells (human fetal islet line), insulin promoter-eGFP reporter, imaging; reporter expression induced with tamoxifen | inhibition, % at 2 µM | hit rate 0.9% among 130,000 | AID 1273;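 active = inhibition above the mean plus 3 SD, with well images judged a real hit on visual review, cut at about 60% in these data, passing the limit was not always enough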
PERK inhibitor: blocks human PERK kinase; Q9NZJ5; CHO PERK-DD fusion, SEAP luminescence translation reporter; inhibition, % at 5.6 µM; hit rate 0.17% among 220,000; AID 1416;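 active = inhibition above the mean inhibition of all tested compounds plus 3 SD, set separately per screening campaign, cut at about 2.9% in these data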;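 note: PERK kinase domain activated by AP20187 dimerizer at 100 nM; 0% = DMSO with dimerizer and 100% = rapamycin at 8.4 µM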
Insulin prom up: MIN6 insulin promoter up-regulation | AID 1625 | z-score at 5 µM | MIN6 insulin promoter-GFP reporter, high-content imaging; active compounds read high | hit rate 0.3% among 190,000;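 active = z-score above 3 at 5 µM with at least 500 cells counted in the well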
Dynein transport: dynein cargo transport inhibition | 3617.4 mouse cells, GR-EGFP nuclear translocation imaging; test concentration mostly 20 µM; stimulated with dexamethasone, 1 µM; active compounds read low | z-score, hits read low | hit rate 0.47% among 220,000 | AID 1381;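 active = plate z-score of nuclear minus cytoplasmic receptor signal below a set negative limit, without overly bright fluorescence or cell loss, cut at about -3.5 in these data, passing the limit was not always enough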;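 note: z-score of nuclear minus cytoplasmic ring GR-EGFP intensity difference per well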
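Also added: dexamethasone, 1.0 µM final. Medium: tet-free, stripped-serum medium. Detection: fixed, Hoechst-stained cells imaged at 10x for EGFP. Read-out: nuclear-to-cytoplasmic GR-EGFP distribution per well. Times: induction 48 h, compound 1 h, agonist 30 min.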
Active calls of the source: *; i = inactive; ? = inconclusive; nt = no result shown; + = active, no number. This is a sample that favours compounds with a hit; in the whole collection about 2.1% have one here.

SMILES	Autophagy mod	INS promoter inh	PERK inhibitor	Insulin prom up	Dynein transport
CN(C)C(=O)CN(c1ccc2c(c1)OCO2)S(C)(=O)=O	i	71*	0	3.6*	-0.67
C#CCOCCOCCOCCNc1nc(N2CCN(C(=O)[C@H](CCCCN)n3cc([C@@H](N)C(C)CC)nn3)CC2)nc(N2CCN(C(=O)[C@H](Cc3cc4ccccc4[nH]3)n3cc([C@@H](N)CC(C)C)nn3)CC2)n1 (stereo not given in full)	i	nt	0	-0.65	0.56
CC1(C)COC(c2coc3ccccc3c2=O)OC1	i	100*	1	0.1	1.2
CSc1ccc(S(=O)(=O)Nc2ccc(NC(C)=O)cc2)cc1	i	-32	1	-0.72	-0.32
CCOc1ccc(-n2cc(-c3ccccc3)c3c(N4CCOCC4)ncnc32)cc1	+	-20	1	-1.1	-0.53
COc1ccc(Nc2cc(Cl)nc(N)n2)cc1OC	i	55	0	-0.7	-0.69
O=C(CSc1nc2c(sc3ccccc32)c(=O)n1CCc1ccccc1)NCc1ccco1	+	-36	0	0.54	-0.055
Cc1ccc(C(=O)C2=C(O)C(=O)N(c3ncccn3)C2c2ccc(Cl)cc2)o1 (stereo not given)	i	80*	0	nt	-0.59
Cc1cccc(N/N=C(\C#N)S(=O)(=O)C(C)(C)C)c1	i	91*	0	1.5	-0.71
O=C1NC2=C(CCc3ccccc32)C(c2ccccc2)N1 (stereo not given)	i	61*	0	-0.43	0.76
Cc1cc(NCCCn2ccnc2)n2nc(C)c(-c3ccccc3)c2n1	i	73	-1	nt	-0.44
CCOC(=O)C1=C(CSc2nc(-c3ccncc3)ccc2C#N)OC(N)=C(C#N)C1c1cccnc1 (stereo not given)	i	nt	1	1.1	-1.6
COc1cc2c(cc1OC)/C(=C/c1ccc(Br)cc1)C(=O)OC2	i	71*	-1	-0.13	0.82
Cc1ccccc1-n1c(=O)c2ccccc2n2cnnc12	i	0	0	-1	0.4
CCOc1ccccc1NC(=O)C(NCC1(N2CCCCC2)CCCCC1)c1ccccc1 (stereo not given)	+	-129	0	-1.2	0.17
Cc1ccc(S(=O)(=O)c2c[nH]c3cc4c(cc3c2=O)OCO4)cc1	nt	nt	1	-0.45	-0.1
C/C=C/c1cc(CN2CCN(c3ccc(OC)cc3)CC2)c(O)c(OC)c1	i	-39	0	nt	-0.52
CC(=O)c1ccc(Nc2cc(C)nc3c(C)cc(C)cc23)cc1	+	nt	-1	nt	-0.33
O=C(O)CCCN1C(=O)/C(=C\c2ccco2)SC1=S	i	nt	1	-0.5	-0.41
O=C(c1cccs1)N1CCC(c2ccccc2)C1 (stereo not given)	i	79*	0	0.68	1.1
NS(=O)(=O)c1cccnc1Nc1c(Cl)cccc1Cl	i	7	1	-0.31	0.8
Cc1ccc(-c2nn(-c3ccccc3)cc2NC(=O)CCl)cc1	i	nt	0	0.27	-0.24
CCn1c(=O)c([N+](=O)[O-])c(NCCN(C)C)c2ccccc21	i	nt	0	0.38	1.4
Cn1c(/C(C#N)=C/c2cccc(O)c2)nc2ccccc21	i	nt	0	0.28	1.2
Cc1ccc(N2CN=c3s/c(=C\c4ccccn4)c(=O)n3C2)cc1	i	17	3.1*	-0.7	0.5
SMILES	Autophagy mod	INS promoter inh	PERK inhibitor	Insulin prom up	Dynein transport
CCOC(=O)c1c(C(=O)OCC)c(C)n(CCc2ccc(OC)c(OC)c2)c1C	i	-6	-1	-0.47	0.025
CN(C)CCCN1C(=O)c2cccc3c(Br)ccc(c23)C1=O	i	-69	0	1.3	-0.19
CCc1cc2c(SCC(=O)Nc3cc(C)on3)ncnc2s1	i	14	0	0.53	-0.58
Oc1ccc(C(c2nnnn2C2CCCCC2)N2CCOCC2)cc1 (stereo not given)	i	nt	0	0.31	-0.34
CCCCCCc1cc2cc(-c3nnc(-c4cc(OC)c(OC)c(OC)c4)o3)c(=O)oc2cc1O	?	33	0	10*	-0.33
O=C(C1=C[C@H](C2CC2)C[C@H](OCCCCO)O1)N1CCOCC1	i	nt	1	0.66	-0.56
Cc1ccc(NC(=O)c2cc(N3C(=O)CCC3=O)ccc2N2CCOCC2)cc1	+	nt	0	-0.79	1.6
CN(CC(=O)OCC(=O)NCc1ccccc1)S(=O)(=O)c1ccc(Cl)cc1	i	13	0	0.06	1.1
CCC1=C(OC(=O)N(CC)CC)N2C(=O)OC(=NCc3ccccc3)[C@]2(C)[C@H]2C1=CC[C@H]1C(=O)N(c3ccccc3)C(=O)[C@H]12	nt	nt	nt	0.17	-0.87
CCOc1ccc(-n2c(N)c(C(=O)NCc3ccco3)c3nc4ccccc4nc32)cc1	i	-151	-2	-0.46	-0.85
CCOC(=O)CC1C(=O)NCCN1S(=O)(=O)c1ccc(Cl)cc1Cl (stereo not given)	i	30	1	3.3*	0.67
COc1ccc(NS(=O)(=O)c2cc(NC(=O)c3nc4nc(C)cc(C)n4n3)ccc2C)cc1	+	nt	0	1	-0.35
CCOC(=O)c1cc2oc(C(c3nnnn3C3CCCCC3)N3CCOCC3)cc2[nH]1 (stereo not given)	+	-44	-1	nt	-0.71
COc1ccc(Cl)cc1NC(=S)NNC(=O)c1cccnc1	+	-53	1	-0.18	0.99
CCOc1ccc2nc(NC(=O)CN3CCC(n4nnc5cc(F)ccc54)CC3)sc2c1	i	0	-1	-0.6	-0.61
CC(=O)C(=Nc1ccccc1Cl)NNc1ccc(Cl)cc1	i	75*	0	-1.3	-0.61
COC(=O)/C(=C\C(=O)c1ccccc1)Nc1cccc(C(F)(F)F)c1	i	nt	0	0.56	0.12
O=C(CCc1nc2ccccc2s1)OCC(=O)c1ccc[nH]1	i	nt	0	-0.29	-0.81
CC(C)NC(=O)c1onc(CSc2ccccc2F)c1C(=O)O	i	3	2	-0.71	-0.44
COc1ccc(CCN2C(=O)c3cccc4c(C(=O)N5CCCCC5)ccc(c34)C2=O)cc1OC	+	nt	0	0.08	-0.46
CCOC(=O)CNC(=O)CSc1nc2cccnc2n1C	+	-30	1	-0.74	0.92
Cc1oc2cc3c(C(=O)N4CCN(c5ccccc5)CC4)c(C)oc3cc2c1C(=O)N1CCN(c2ccccc2)CC1	i	-117	0	nt	1.4
Cc1cccc(NC(=O)c2cc(-c3ccc(C)s3)nc3ccccc23)n1	+	-23	-1	0.55	-0.26
COc1ccc(-c2cc(C(=O)NCc3cccs3)no2)cc1	nt	nt	0	0.44	-0.47
COc1ccc2c(c1)c(CC(=O)OCC(=O)O)c(C)n2C(=O)c1ccc(Cl)cc1	+	-8	0	0.13	2.5
O=C(Oc1ccccc1/C=C\C(=O)c1cc2ccccc2o1)c1ccccc1	i	30	1	0.88	-3.1
CCOC(=O)C1CCCN(c2cc(=O)n(-c3ccccc3Cl)c(=O)[nH]2)C1 (stereo not given)	i	-30	3.3*	-0.27	0.27
COc1cccc(-c2nc(NCC3CCCO3)c3ccccc3n2)c1O (stereo not given)	+	-12	-1	nt	0.32
CSc1ccc(NC(=O)N2CC=C(n3c(=O)[nH]c4ccccc43)CC2)cc1	i	64*	0	-0.41	0.054
CCOC(=O)c1ccc(NC(=O)c2ccc(CO)c(C(=O)NC3CCN(C(=O)OCC)CC3)c2)cc1	i	nt	0	-0.96	0.049

Screening results deposited in PubChem by several laboratories.
